For four compounds, Inhibitory effect and Concentration results are on record in ChEMBL document CHEMBL1147630, “New PDMP analogues inhibit process outgrowth in an insect cell line” (Bioorg Med Chem Lett, 2004).

Calls of active or inactive are those of the source. The rule behind the calls is not given here.

For test [1], the system named is MRRL-CH1. The test is described as follows: Inhibitory effect on outgrowth of MRRL-CH1 cell line at 1 uM concentration; Irreversible. The class given is functional, cell-based. Particulars: Manduca sexta. In short, it runs like this:
(§1)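 Embryonic Manduca sexta MRRL-CH1 cells, grown attached in DL medium in room air. Analogue in DMSO was added to well cultures 2–4 days after seeding, for 48 h. Drug was then diluted 16-fold by two medium exchanges, and cells were followed for 6 more days. Neurite outgrowth and reversibility were judged from photographs taken at 0, 24 and 48 h of exposure and at 24, 48 and 144 h after removal. Duplicates, with DMSO vehicle control.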

The subject of test [2] is MRRL-CH1. Kind of test: Inhibitory effect on outgrowth of MRRL-CH1 cell line at 0.5 uM concentration; Reversible. It is filed as functional, cell-based. Particulars: Manduca sexta. In a few lines: as §1
The subject of test [3] is MRRL-CH1. The test is described as follows: Inhibitory effect on outgrowth of MRRL-CH1 cell line at 5 uM concentration; Irreversible. The class given is functional, cell-based. Particulars: Manduca sexta. In short, it runs like this:
as §1

The species named for the next test is Rattus norvegicus. The test is described as follows: Concentration required to reduce the length of total axon plexus in rat embryonic hippocampal neurons. The class given is functional.
The subject of test [4] is MRRL-CH1. The test is described as follows: Inhibitory effect on outgrowth of MRRL-CH1 cell line at 0.5 uM concentration; No Effect. The class given is functional, cell-based. Particulars: Manduca sexta. In a few lines:
as §1

In test [5] the test system is MRRL-CH1. The test is described as follows: Inhibitory effect on outgrowth of MRRL-CH1 cell line at 1 uM concentration; No Effect. It is filed as functional, cell-based. Particulars: Manduca sexta. In short, it runs like this: as §1
A further test deals with SH-SY5Y. The test is described as follows: Concentration required to inhibit neurite outgrowth in SH-SY5Y cell line. The class given is functional, cell-based.
In test [6] the test system is MRRL-CH1. The test is described as follows: Inhibitory effect on outgrowth of MRRL-CH1 cell line at 5 uM concentration; No Effect. Particulars: Manduca sexta. The class given is functional, cell-based. In short, it runs like this: as §1

`CCCCCCCCCC(=O)N[C@H](CN1CCOCC1)[C@H](O)c1ccc2c(c1)OCO2`: the Inhibitory effect entry was “Irreversible” in the test with MRRL-CH1 [1], “Reversible” in the test with MRRL-CH1 [2] and “Irreversible” in the test on MRRL-CH1 [3].

As to `CCCCCCCCCC(=O)N[C@H](CN1CCOCC1)[C@H](O)c1ccc(OC)cc1`, the Inhibitory effect entry is “Irreversible” with MRRL-CH1 [1], “Reversible” in the test with MRRL-CH1 [2] and “Irreversible” in the test with MRRL-CH1 [3].

Turning to `CCCCCCCCCC(=O)N[C@H](CN1CCOCC1)[C@H](O)c1ccc(OC(C)(C)C)cc1`, the Inhibitory effect result in the test on MRRL-CH1 [1] was “Irreversible”; with MRRL-CH1 [2], “Reversible”; in the test on MRRL-CH1 [3], “Irreversible”.

Regarding `CCCCCCCCCC(=O)N[C@H](CN1CCOCC1)[C@H](O)c1ccccc1`, the Concentration in the test listed under Rattus norvegicus amounted to 50 µM; in the test on SH-SY5Y, 20 µM. In addition, the Inhibitory effect entry in the test with MRRL-CH1 [4], in the test with MRRL-CH1 [5] and with MRRL-CH1 [6] was “inactive” each time.
